Results gathered from unrelated publications.
Protocols differ between the studies behind these lines.
Effect on: cell growth or viability

Structure (SMILES)	cell line	assay	setting	quantity	value
CCCCCCCCCCCCCCCCCCOc1ccccc1CC(=O)OCC[N+](CC)(CC)CC	NCI-H322M	SRB	10 µM	inhibition	29.4%
CCCCC(=O)Nc1ccc(-c2ccc3ncn(CCCC)c(=O)c3c2)cn1	NCI-H1975	CCK-8	72 h	IC50	310 nM
CCCCCCCCCCCCCCCCCCOc1ccc(CC(=O)OCC[N+]2(C)CCCCC2)cc1	NCI-H322M	SRB	10 µM	inhibition	3.63%
NCCC(=O)Nc1ccccc1/N=c1\cc(-c2ccc3nc(N)oc3c2)oc2ccc(O)cc12	NCI-H1975	CCK-8	1 µM	inhibition	7.56%
CCCCC(=O)Nc1ncc(-c2ccc3ncn(CCC)c(=O)c3c2)cn1	NCI-H1975	CCK-8	72 h	IC50	2870 nM
CCCCCCCCCCCCCCCCCCOc1ccccc1CC(=O)OCC[N+]1(C)CCCC1	NCI-H322M	SRB	10 µM	inhibition	31.9%
C[C@H](Nc1ccc2c(c1)OCCn1cc(N3C(=O)OC[C@H]3C(F)F)nc1-2)C(N)=O	MKN-1	ATP luminescence	5 days	EC50	438 nM
C[C@H](N)C(=O)Nc1ccccc1/N=c1\cc(-c2ccc3c(c2)OCO3)oc2ccccc12	NCI-H1975	CCK-8	1 µM	inhibition	1.32%
COc1ccc(NC(=O)Nc2nc3cc(-c4ccc5ncn(Cc6ccccc6)c(=O)c5c4)ccc3s2)cc1	NCI-H1975	MTT	72 h	IC50	> 20000 nM
Nc1ccccc1/N=c1\cc(-c2ccc3c(c2)OCO3)oc2ccccc12	NCI-H1975	CCK-8	1 µM	inhibition	2.1%
COc1cccc(NC(=O)Nc2nc3cc(-c4ccc5ncn(CC(=O)N6CCOCC6)c(=O)c5c4)ccc3s2)c1	NCI-H1975	MTT	72 h	IC50	> 20000 nM
COc1ccc2/c(=N/c3ccccc3NC(=O)[C@@H](N)CO)cc(-c3ccc4c(c3)OCCO4)oc2c1	NCI-H1975	CCK-8	1 µM	inhibition	1.06%
Cc1cc(C)cc(NC(=O)Nc2nc3cc(-c4ccc5ncn(Cc6ccccc6)c(=O)c5c4)ccc3s2)c1	NCI-H1975	MTT	72 h	IC50	> 20000 nM
CCCCC(=O)Nc1ccc(-c2ccc3ncn(CCCF)c(=O)c3c2)cn1	NCI-H1975	CCK-8	72 h	IC50	140 nM
NCC(=O)Nc1ccccc1/N=c1\cc(-c2ccc3c(c2)OCCO3)oc2ccccc12	NCI-H1975	CCK-8	1 µM	inhibition	0.57%
CCCCCCCCCCCCCCCCCCOc1cccc(CC(=O)OCCC[N+](C)(C)C)c1	NCI-H322M	SRB	10 µM	inhibition	4.07%
COc1ccc(C(=O)Nc2nc3cc(-c4ccc5ncn(Cc6ccccc6)c(=O)c5c4)ccc3s2)cc1	NCI-H1975	MTT	72 h	IC50	> 20000 nM

Structure (SMILES)	cell line	assay	setting	quantity	value
NCCC(=O)Nc1ccccc1/N=c1\cc(-c2ccc3nc(N)oc3c2)oc2ccc(F)cc12	NCI-H1975	CCK-8	1 µM	inhibition	63.7%
Cc1nc(Nc2ncc(C(=O)Nc3c(C)cccc3Cl)s2)cc(N2CC[C@H](O)C2)n1	KARPAS-422	ATP luminescence	10 µM, 72 h	inhibition	91%
O=C(Nc1cccc(F)c1)Nc1nc2cc(-c3ccc4ncn(CCN5CCOCC5)c(=O)c4c3)ccc2s1	NCI-H1975	MTT	72 h	IC50	> 20000 nM
CCCCn1cnc2ccc(-c3ccc(NC(C)=O)nc3)cc2c1=O	NCI-H1975	CCK-8	72 h	IC50	> 10000 nM
CCCCCCCCCCCCCCCCCCOc1ccc(CC(=O)OCC[N+](CC)(CC)CC)cc1	NCI-H322M	SRB	10 µM	inhibition	13.3%
CCCCn1cnc2ccc(-c3ccc(NC(=O)Nc4ccc(OC(F)(F)F)cc4)nc3)cc2c1=O	NCI-H1975	CCK-8	72 h	IC50	470 nM
Cc1nc(NC(=O)N2CCC[C@H]2C(N)=O)sc1-c1ccnc(C(C)(C)C(F)(F)F)c1	MKN-1	ATP luminescence	5 days	EC50	2110 nM
C[C@H](N)C(=O)Nc1ccccc1/N=c1\cc(-c2ccc3c(c2)OCCO3)oc2cc(F)ccc12	NCI-H1975	CCK-8	1 µM	inhibition	-0.65%
O=C(Nc1ccc(-c2ccc3ncn(Cc4ccccc4)c(=O)c3c2)cn1)C1CCC1	NCI-H1975	CCK-8	72 h	IC50	> 10000 nM
CC(C)(C)[C@H](N)C(=O)Nc1ccccc1/N=c1\cc(-c2ccc3c(c2)OCO3)oc2ccccc12	NCI-H1975	CCK-8	1 µM	inhibition	3.21%
CCCCNC(=O)Nc1nc2cc(-c3ccc4ncn(Cc5ccccc5)c(=O)c4c3)ccc2s1	NCI-H1975	MTT	72 h	IC50	7570 nM
O=C(Nc1ccc(-c2ccc3ncn(Cc4ccccc4)c(=O)c3c2)cn1)c1ccco1	NCI-H1975	CCK-8	72 h	IC50	> 10000 nM
CC(C)CCn1cnc2ccc(-c3ccc4sc(NC(=O)Nc5ccc(F)cc5)nc4c3)cc2c1=O	NCI-H1975	MTT	72 h	IC50	960 nM
CCCCn1cnc2ccc(-c3ccc(NC(=O)NCc4ccccc4)nc3)cc2c1=O	NCI-H1975	CCK-8	72 h	IC50	290 nM
CCCCCCCCCCCCCCCCCCOc1ccc(CC(=O)OCC[N+]2(C)CCOCC2)cc1	NCI-H322M	SRB	10 µM	inhibition	3.14%
O=C(Nc1ccc(F)cc1)Nc1nc2cc(-c3ccc4ncn(Cc5ccccc5)c(=O)c4c3)ccc2s1	NCI-H1975	MTT	72 h	IC50	2340 nM
